Activity calls are given as the source filed them. The calls are words filed in the database; no cut-off is given here.
How the values were obtained:
[1] = organism: Sus scrofa; test: Inhibition of porcine pancreatic elastase using N-Suc-(L-Ala)3-p-nitroaniline at 300 molar excess
In short: (§1)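 Pre-incubation of PPE with 300- or 600-fold molar excess of inhibitor; residual activity measured with N-Suc-(L-Ala)3-p-nitroanilide.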

[2] = biological target: T1, Neutrophil elastase (Homo sapiens, UniProt P08246); test: Inhibition of human neutrophil elastase using chromogenic substrate (N-MeOSuc-Ala-Ala-Pro-Val-p-nitroanilide after 120 mins
T1 sequence (P08246 whole entry): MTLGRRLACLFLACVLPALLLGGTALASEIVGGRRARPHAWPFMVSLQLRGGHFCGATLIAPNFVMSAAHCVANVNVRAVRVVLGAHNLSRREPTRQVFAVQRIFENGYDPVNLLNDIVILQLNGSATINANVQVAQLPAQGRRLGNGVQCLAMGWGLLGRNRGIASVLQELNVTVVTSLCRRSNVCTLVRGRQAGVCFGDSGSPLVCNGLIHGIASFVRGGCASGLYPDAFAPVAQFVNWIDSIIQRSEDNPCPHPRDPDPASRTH

[3] = organism: Sus scrofa; test: Inhibition of porcine pancreatic elastase using N-Suc-(L-Ala)3-p-nitroaniline at 600 molar excess; in short: as §1
[4] = organism: Sus scrofa; test: Inhibition of porcine pancreatic elastase using N-Suc-(L-Ala)3-p-nitroaniline at 50 to 500 uM; details: TDE = time-dependent effect
[5] = organism: Sus scrofa; test: Inhibition of porcine pancreatic elastase using N-Suc-(L-Ala)3-p-nitroaniline
[6] = biological target: T2, Cathepsin G (Homo sapiens, UniProt P08311); test: Inhibition of cathepsin G using Suc-Ala-Ala-Pro-Phe-p-nitroanilide as substrate after 30 mins
T2 sequence (P08311 whole entry): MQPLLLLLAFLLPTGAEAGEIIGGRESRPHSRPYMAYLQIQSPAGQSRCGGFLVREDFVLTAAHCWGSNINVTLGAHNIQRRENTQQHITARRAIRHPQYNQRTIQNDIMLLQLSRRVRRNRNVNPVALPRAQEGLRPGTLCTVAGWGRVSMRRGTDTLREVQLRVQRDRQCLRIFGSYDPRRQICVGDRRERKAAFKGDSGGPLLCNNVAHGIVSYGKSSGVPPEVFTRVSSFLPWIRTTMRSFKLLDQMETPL

[7] = organism: Sus scrofa; test: Inhibition of porcine pancreatic elastase using N-Suc-(L-Ala)3-p-nitroaniline assessed as remaining activity at 2.5 to 500 uM after 15 mins
In short: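 PPE (5 µM) with inhibitor 2.5–500 µM in pH 7.25 HEPES, 15 min incubation; aliquots assayed for remaining activity (vt/v0) versus [I]/[E]0 ratio to estimate equivalents needed for inactivation.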

[8] = Drug degradation in CD3ONa/CD3OD solution assessed as 2-(methoxycarbonyloxy)propan-2-yl 4-methoxybenzoylcarbamate formation at room temperature for 15 mins by 1H-NMR analysis in the presence of sodium methoxide; type: physicochemical; details: 0.25 h
[9] = Drug degradation in methanol assessed as 2-(methoxycarbonyloxy)propan-2-yl 4-methoxybenzoylcarbamate formation at room temperature for 10 mins by TLC analysis in the presence of sodium methoxide; type: physicochemical
[10] = Half life of the compound in phosphate buffer at pH 7.4; type: physicochemical
In short: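 Hydrolysis in phosphate buffer, pH 7.4, at 37 °C; half-life in min.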

[11] = Drug degradation in CD3ONa/CD3OD solution assessed as methyl 4-methoxybenzoate formation at room temperature after 15 mins by 1H-NMR analysis in the presence of sodium methoxide; type: physicochemical; details: 0.25 h
[12] = Drug degradation in methanol assessed as methyl 4-methoxybenzoate formation at room temperature for 10 mins by TLC analysis in the presence of sodium methoxide; type: physicochemical

Compound	inhibition [1]	IC50 [2] [µM]	inhibition [4]	inhibition [5]	Activity [7] [%]	half-life [10] [min]	also measured
COc1ccc(N2C(=O)OC(C)(C)C2=O)cc1	inactive	> 500	–	–	–	–	–
CC1OC(=O)N(Cc2ccccc2)C1=O (stereo not drawn)	–	> 500	–	–	–	–	inhibition [3]: inactive
COc1ccc(N2C(=O)OC(C)C2=O)cc1 (stereo not drawn)	–	> 500	–	–	–	–	inhibition [3]: inactive
CC1(C)OC(=O)N(c2ccc([N+](=O)[O-])cc2)C1=O	inactive	> 500	–	–	–	–	–
CC1OC(=O)N(c2ccc([N+](=O)[O-])cc2)C1=O (stereo not drawn)	inactive	> 500	–	–	–	38.7	–
COc1ccc(C(=O)N2C(=O)OC(C)C2=O)cc1 (stereo not drawn)	–	> 500	tde	Dose-dependent effect	< 20	–	–

The next compounds have a lower IC50 [2] than those just listed; values first:

inhibition [1]	IC50 [2] [µM]	inhibition [4]	inhibition [5]	Activity [7] [%]	half-life [10] [min]	Compound	also measured
–	15.6	tde	Dose-dependent effect	–	–	CC1(C)OC(=O)N(Cc2ccccc2)C1=O	IC50 [6]: 2.1 µM
–	15.6	tde	Dose-dependent effect	< 20	–	COc1ccc(C(=O)N2C(=O)OC(c3ccccc3)C2=O)cc1 (stereo not drawn)	–
–	10.2	tde	Dose-dependent effect	< 20	16.7	COc1ccc(C(=O)N2C(=O)OC(C)(C)C2=O)cc1	Drug degradation [8]: Active; Drug degradation [9]: Active; Drug degradation [11]: Active; IC50 [6]: 14.2 µM; Drug degradation [12]: Active
–	2.6	tde	Dose-dependent effect	< 20	6.86	Cc1ccc(S(=O)(=O)N2C(=O)OC(C)(C)C2=O)cc1	–
